Most compounds without a hit are left out; they make up all but 4.1% or so of the library.
hERG protect: shields human hERG channel from block by proarrhythmic agents; Q12809; CHO-hERG, FluxOR thallium flux, dofetilide IC70 present; activation (rescue from dofetilide block), less the hit threshold, % at 10 µM; 310,000 compounds, 0.51% hits;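 active = activation above the mean of controls blocked by dofetilide plus 5 SD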;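 also: thallium influx through hERG after potassium depolarization seen as dye fluorescence rise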
KCNK3 block: human KCNK3 channel inhibition, primary screen; B-score at 10 µM; CHO-KCNK3 thallium flux, FluxOR fluorescence; stronger effect = lower value; 340,000 compounds, 0.84% hits;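 active = B-score under library mean minus 4 SD, starting fluorescence ratio at most library mean plus 5 SD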;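 also: more negative B-score means stronger inhibition of thallium flux through KCNK3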
KCNK9 block: human KCNK9 channel inhibition; Q9NPC2; 310,000 compounds, 1.2% hits; B-score at 10 µM; HEK293 KCNK9, FluxOR thallium flux fluorescence; stronger effect = lower value;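 active = ratio B-score over 3 SD below the library mean, with starting fluorescence within 5 SD of its mean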;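 also: negative B-score means less thallium flux so channel inhibition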
Cl transport mod: modulates chloride dependent transport by human KCC2. Q9H2X9. KCC2 cells, thallium flux FluoZin-2 fluorescence. B-score of Tl+ flux slope (higher = more flux/activation; lower = inhibition) at 10 µM. 190,000 compounds, 2.2% hits. AID 1456;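 active = thallium flux slope and its plate-corrected score both differing from the plate sample mean at a set confidence after two filtering rounds, in either direction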;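 also: slope of fluorescence scaled to starting intensity during 10 to 20 s after thallium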
KCNQ1 inh: human KCNQ1 channel inhibition | AID 2642 | B-score at 10 µM | 310,000 compounds, 1.3% hits | CHO-K1 KCNQ1, FluxOR thallium flux fluorescence; stronger effect = higher value | P51787;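 active = compounds whose thallium flux B-score, printed positive for inhibition, exceeds three library SD while starting fluorescence stays within three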;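 also: channel opened by potassium depolarization with thallium stimulus after 20 min compound exposure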
Target sequence (P51787 whole entry, looked up): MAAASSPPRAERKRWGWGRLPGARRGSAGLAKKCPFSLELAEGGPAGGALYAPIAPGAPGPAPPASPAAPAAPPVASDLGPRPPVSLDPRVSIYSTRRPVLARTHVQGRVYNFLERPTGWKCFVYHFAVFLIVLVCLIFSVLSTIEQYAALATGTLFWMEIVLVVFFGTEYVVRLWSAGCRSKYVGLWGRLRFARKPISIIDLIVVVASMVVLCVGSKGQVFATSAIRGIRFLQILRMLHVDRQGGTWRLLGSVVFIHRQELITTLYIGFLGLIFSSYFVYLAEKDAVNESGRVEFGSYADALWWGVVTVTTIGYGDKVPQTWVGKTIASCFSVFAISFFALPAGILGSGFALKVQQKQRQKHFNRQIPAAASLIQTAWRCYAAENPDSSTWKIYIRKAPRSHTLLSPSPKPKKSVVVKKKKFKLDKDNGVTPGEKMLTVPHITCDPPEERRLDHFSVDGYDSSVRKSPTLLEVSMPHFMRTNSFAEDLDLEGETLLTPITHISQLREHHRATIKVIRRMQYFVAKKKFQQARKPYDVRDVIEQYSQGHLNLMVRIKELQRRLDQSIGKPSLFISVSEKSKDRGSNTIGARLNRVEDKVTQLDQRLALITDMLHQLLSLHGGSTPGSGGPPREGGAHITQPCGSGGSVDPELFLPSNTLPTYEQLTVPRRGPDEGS
KCNQ1 act: potentiators or activators of human KCNQ1 potassium channel | CHO-K1 KCNQ1, thallium flux FluxOR fluorescence; stronger effect = higher value | B-score at 10 µM | AID 2648 | 310,000 compounds, 0.35% hits | P51787;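 active = fluorescence ratio B-score, a plate-corrected score, at least three library SD, with initial intensity B-score within 5 SD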
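Material: CHO-K1 cells stably expressing KCNQ1. Medium: assay buffer for compound exposure, DMSO matched across wells. Reagent: K+/Tl+ depolarizing stimulus. Compound dosing: single-concentration screen. Times: 37 °C overnight plating, 90-min dark dye load, 20-min compound pretreatment. Technique: FluxOR Tl+ flux fluorescence.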
A number is an active result.

`CCNC(=S)N/N=C(\C)c1cc2ccccc2o1` gave hERG protect inactive, KCNK3 block inactive, KCNK9 block inactive, Cl transport mod 9.1, KCNQ1 inh inactive and KCNQ1 act inactive.
CC(C)Oc1cccc(C(=O)C2CCCN(S(C)(=O)=O)C2)c1 (centres undefined) was read as hERG protect inactive, KCNK3 block inactive, KCNK9 block inactive, Cl transport mod inactive, KCNQ1 inh inactive and KCNQ1 act inactive.
Screening CN(C(=O)Cc1c[nH]c2ccccc12)C(C(=O)Nc1ccc2c(c1)OCO2)c1ccccc1 (centres undefined) returned hERG protect inactive, KCNK3 block inactive, KCNK9 block inactive, Cl transport mod inactive, KCNQ1 inh inactive and KCNQ1 act inactive.
`Cc1ccc(CN(C(=O)c2ccco2)C(C(=O)NC2CCCC2)c2cccnc2)cc1` (centres undefined) gave hERG protect inactive, KCNK3 block inactive, KCNK9 block inactive, Cl transport mod inactive, KCNQ1 inh inactive and KCNQ1 act inactive.
Screening CCCc1nc2oc3c(NCCCN(C)C)ncnc3c2c2c1CCCC2 returned hERG protect inactive, KCNK3 block inactive, KCNK9 block inactive, Cl transport mod inactive, KCNQ1 inh inactive and KCNQ1 act 8.
For CC(C)(C)c1ccc(CN2C3=NCCCN3c3ccccc32)cc1 the results were hERG protect inactive, KCNK3 block inactive, KCNK9 block inactive, Cl transport mod inactive, KCNQ1 inh 11 and KCNQ1 act inactive.
For CCCCCC(=O)OC(CN1CCCCCC1)CN1CCCC1=O (centres undefined) the results were hERG protect inactive, KCNK3 block inactive, KCNK9 block inactive, Cl transport mod inactive, KCNQ1 inh 10 and KCNQ1 act inactive.
`O=C(c1cc(C(=O)NCCc2ccccc2)c(=O)n(CCc2ccccc2)c1)c1cc(Cl)ccc1O` gave hERG protect inactive, KCNK3 block inactive, KCNK9 block inactive, Cl transport mod inactive, KCNQ1 inh 10 and KCNQ1 act inactive.
`NC(=O)CCN(Cc1ccccc1)S(=O)(=O)c1ccccc1` gave hERG protect inactive, KCNK3 block inactive, KCNK9 block inactive, Cl transport mod inactive, KCNQ1 inh inactive and KCNQ1 act inactive.
`COc1ccc(C(=O)Nc2oc(-c3ccccc3)c(-c3ccccc3)c2C#N)cc1` gave hERG protect inactive, KCNK3 block inactive, KCNK9 block inactive, Cl transport mod inactive, KCNQ1 inh 7 and KCNQ1 act inactive.
O=C1CC(=C(c2ccccc2)c2ccccc2)C(=O)N1CCCCN1CCN(c2cccc(Cl)c2)CC1 was read as hERG protect inactive, KCNK3 block inactive, KCNK9 block inactive, Cl transport mod inactive, KCNQ1 inh inactive and KCNQ1 act inactive.
For CC(Oc1ccc(Cl)cc1)C(=O)NNC(=S)NC(=O)c1ccco1 (centres undefined) the results were hERG protect inactive, KCNK3 block inactive, KCNK9 block inactive, Cl transport mod 26, KCNQ1 inh inactive and KCNQ1 act inactive.
N#Cc1c(-c2ccccc2Cl)cc(-c2ccccc2)nc1Br was read as hERG protect inactive, KCNK3 block inactive, KCNK9 block inactive, Cl transport mod inactive, KCNQ1 inh 9 and KCNQ1 act inactive.
O=C(CSc1nnnn1Cc1ccccc1)Nc1ccc2c(c1)OCO2 was read as hERG protect inactive, KCNK3 block inactive, KCNK9 block inactive, Cl transport mod inactive, KCNQ1 inh inactive and KCNQ1 act inactive.
Cc1cc(C)c(C)c(S(=O)(=O)N2CCN(c3ncnc4ccccc34)CC2)c1C was read as KCNK3 block -10.
Screening Cc1ccccc1SCC(=O)Nc1cc(C(F)(F)F)ccc1N1CCOCC1 returned hERG protect inactive, KCNK3 block inactive, KCNK9 block inactive, KCNQ1 inh 14 and KCNQ1 act inactive.
CCCN(CC(=O)Nc1ccc(NC(C)=O)cc1)CC(=O)Nc1ccc(F)c(F)c1F was read as hERG protect inactive, KCNK3 block inactive, KCNK9 block inactive, KCNQ1 inh inactive and KCNQ1 act inactive.
COc1cccc(C(=O)Nc2cc(C)c3c(=O)oc4ccccc4c3n2)c1 was read as hERG protect inactive, KCNK3 block -10, KCNK9 block -11, Cl transport mod inactive, KCNQ1 inh inactive and KCNQ1 act inactive.
Screening COCCn1c(SCC(=O)N(C)C2CCS(=O)(=O)C2)nc2ccccc2c1=O (centres undefined) returned hERG protect inactive, KCNK3 block inactive, KCNK9 block inactive, Cl transport mod inactive, KCNQ1 inh inactive and KCNQ1 act inactive.
CC(C)(C)OC(=O)NCCCC[C@H](NC(=O)c1nc[nH]c1C(=O)N[C@@H](CCCCNC(=O)OC(C)(C)C)C(=O)OC(C)(C)C)C(=O)OC(C)(C)C was read as hERG protect inactive, KCNK3 block inactive, KCNK9 block -7, Cl transport mod inactive, KCNQ1 inh inactive and KCNQ1 act inactive.
Screening CCc1ccc(NC(=O)C(=S)NC2CCCCC2)cc1 returned hERG protect inactive, KCNK3 block inactive, KCNK9 block inactive, Cl transport mod inactive, KCNQ1 inh inactive and KCNQ1 act inactive.
CCc1cc(=O)[nH]c(SCc2ccc(C)cc2)n1 was read as hERG protect 4.9, KCNK3 block inactive, KCNK9 block inactive, Cl transport mod inactive, KCNQ1 inh inactive and KCNQ1 act inactive.
`O=C(NC(=S)Nc1cc([N+](=O)[O-])ccc1O)c1ccc2c(c1)OCO2` gave hERG protect inactive, KCNK3 block inactive, KCNK9 block inactive, KCNQ1 inh 6 and KCNQ1 act inactive.
For CCCc1nc2oc3c(Cl)ncnc3c2c2c1CCCC2 the results were hERG protect inactive, KCNK3 block inactive, KCNK9 block inactive, Cl transport mod inactive, KCNQ1 inh inactive and KCNQ1 act inactive.
`CSCC(C)N1CCC(n2nccc2NC(=O)CCOc2ccccc2)CC1` (centres undefined) gave hERG protect inactive, KCNK3 block inactive, KCNK9 block inactive, KCNQ1 inh inactive and KCNQ1 act inactive.
CC1(C)CC(=O)C=C(Nc2ccc(Cl)cc2)C1 was read as hERG protect inactive, KCNK3 block inactive, KCNK9 block inactive, KCNQ1 inh inactive and KCNQ1 act inactive.
For O=C1CC(N(CCc2ccccc2)C(=S)Nc2ccccc2)C(=O)N1c1ccc(Br)cc1 (centres undefined) the results were hERG protect inactive, KCNK3 block inactive, KCNK9 block inactive, Cl transport mod inactive, KCNQ1 inh 6 and KCNQ1 act inactive.
Screening c1coc(-c2nnc3n2C2(CCCC2)Cc2ccccc2-3)c1 returned hERG protect inactive, KCNK3 block inactive, KCNK9 block inactive, Cl transport mod inactive, KCNQ1 inh inactive and KCNQ1 act inactive.
`COCCN(C(=O)COC(=O)C(C)(C)Oc1ccc(Cl)cc1)c1c(N)n(Cc2ccccc2)c(=O)[nH]c1=O` gave KCNK3 block inactive.
